Blank lines part the entries; values can stand above or below the molecule they belong to.
What was measured:
KEAP1-BRD4BD2 = KEAP1-BRD4BD2 (Homo sapiens, UniProt O60885+Q14145); assay: KEAP1-BRD4BD2 dimerization TR-FRET assay; format: biochemical
Procedure, shortened: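 TR-FRET mix: 200 nM biotinylated human BRD4BD2, 200 nM Alexa Fluor 647-labelled human KEAP1 (residues 321–609, insect-cell expressed, SpyCatcher-labelled) and 2 nM Eu-streptavidin. Buffer was 50 mM Tris pH 8.0, 200 mM NaCl, 0.1% Pluronic F-68, 0.5% BSA and 1 mM TCEP; compound was titrated. After 15 min at room temperature, excitation was 337 nm and the 665/620 nm ratio was read over thirty 200-s cycles. Mean ± SD of ≥3 technical replicates; two independent experiments.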

BRD4 [1] = biological target: T1, BRD4 (Homo sapiens, UniProt O60885); assay: Immunoblot of BRD4 degradation in MM.1S cells; format: cell-based
Procedure, shortened: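 MM.1S cells were treated with test compound for 16 h (24 h in the initial screen). For rescue, cells were pretreated 2 h with 10 μM KEAP1 inhibitor, 10 μM JQ1 or 1 μM MLN4924. Lysates in RIPA were BCA-normalised, run on 4–12% gels and blotted to PVDF with IRDye secondaries. BRD4 bands were quantified relative to β-actin. Two independent experiments.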

BRD4 [2] = biological target: T1, BRD4; assay: Immunoblot of BRD4 degradation in parental and KEAP1 knockdown OVCAR8 cells; format: cell-based
Procedure, shortened: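 OVCAR8 cells were grown in DMEM with 10% FBS. KEAP1 knockdown lines came from shRNA lentivirus made in HEK293T, used with polybrene (10 μg/mL) and selected with puromycin (1 μg/mL); knockdown was checked by Western blot. Parental and knockdown cells were treated with test compound for 16 h, then immunoblotted. BRD4 was normalised to β-actin. Two independent experiments.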

MM.1S proteome = assay: Multiplexed mass spectrometry-based proteomics in MM.1S cells; format: cell-based, human; settings: 200 nM, 6 hours
Procedure, shortened: (§1)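 TMT-multiplexed LC-MS proteomics. Cells were treated with DMSO (biological triplicate) or test compound (MM.1S: 0.2 μM, 6 h; KPC: 1 μM, 8 h), harvested by centrifugation at 4 °C and lysed in 8 M urea/EPPS pH 8.5. 200 μg protein was reduced, alkylated and precipitated, digested with LysC 12 h at room temperature then trypsin 6 h at 37 °C, TMT-labelled, high-pH fractionated (96→24) and run on an Orbitrap Fusion Lumos.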

BRD4/3/2 = assay: Immunoblot of BRD4/3/2 in MM.1S cells; format: cell-based, human; settings: indicated time points
Procedure, shortened: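 MM.1S cells were grown in RPMI with 10% FBS at 37 °C and 5% CO2, then given DMSO or test compound for a time course. Cells were lysed in RIPA with protease and phosphatase inhibitors. BCA-equalised protein was run on 4–12% gels and transferred to PVDF. Primary antibodies ran overnight at 4 °C and IRDye secondaries 1 h at room temperature. BRD4/3/2 bands were normalised to β-actin by densitometry. Two independent experiments.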

KPC cells = assay: Quantitative proteomics in KPC cells; format: cell-based, mouse; settings: 1 μM, 8 hours
Procedure, shortened: as §1

FAK [3] = biological target: FAK (Mus musculus, UniProt P34152); assay: Immunoblot of FAK degradation in KPC cells; format: cell-based
Procedure, shortened: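 Murine pancreatic KPC cells (RPMI, 10% FBS) were exposed to 500 nM or 1 μM test compound over a time course. RIPA lysates were immunoblotted, with FAK band intensity normalised to β-actin in ImageJ. Blots are representative of two independent experiments.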

FAK [4] = biological target: FAK (Homo sapiens, UniProt Q05397); assay: Immunoblot of FAK degradation in PATU-8988T cells; format: cell-based; settings: 0.1–5 μM, 24 h
Procedure, shortened: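 Human PATU-8988T pancreatic cells (DMEM, 10% FBS) were treated 24 h with test compound at 0.1–5 μM. FAK was assessed by immunoblot of RIPA lysates and normalised to β-actin. Two independent experiments.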

HEK293T cells = assay: Quantitative proteomics in HEK293T cells; format: cell-based; settings: human HEK293T cells, 10 hour treatment

Sequence of FAK (Mus musculus, UniProt P34152) (P34152 whole entry): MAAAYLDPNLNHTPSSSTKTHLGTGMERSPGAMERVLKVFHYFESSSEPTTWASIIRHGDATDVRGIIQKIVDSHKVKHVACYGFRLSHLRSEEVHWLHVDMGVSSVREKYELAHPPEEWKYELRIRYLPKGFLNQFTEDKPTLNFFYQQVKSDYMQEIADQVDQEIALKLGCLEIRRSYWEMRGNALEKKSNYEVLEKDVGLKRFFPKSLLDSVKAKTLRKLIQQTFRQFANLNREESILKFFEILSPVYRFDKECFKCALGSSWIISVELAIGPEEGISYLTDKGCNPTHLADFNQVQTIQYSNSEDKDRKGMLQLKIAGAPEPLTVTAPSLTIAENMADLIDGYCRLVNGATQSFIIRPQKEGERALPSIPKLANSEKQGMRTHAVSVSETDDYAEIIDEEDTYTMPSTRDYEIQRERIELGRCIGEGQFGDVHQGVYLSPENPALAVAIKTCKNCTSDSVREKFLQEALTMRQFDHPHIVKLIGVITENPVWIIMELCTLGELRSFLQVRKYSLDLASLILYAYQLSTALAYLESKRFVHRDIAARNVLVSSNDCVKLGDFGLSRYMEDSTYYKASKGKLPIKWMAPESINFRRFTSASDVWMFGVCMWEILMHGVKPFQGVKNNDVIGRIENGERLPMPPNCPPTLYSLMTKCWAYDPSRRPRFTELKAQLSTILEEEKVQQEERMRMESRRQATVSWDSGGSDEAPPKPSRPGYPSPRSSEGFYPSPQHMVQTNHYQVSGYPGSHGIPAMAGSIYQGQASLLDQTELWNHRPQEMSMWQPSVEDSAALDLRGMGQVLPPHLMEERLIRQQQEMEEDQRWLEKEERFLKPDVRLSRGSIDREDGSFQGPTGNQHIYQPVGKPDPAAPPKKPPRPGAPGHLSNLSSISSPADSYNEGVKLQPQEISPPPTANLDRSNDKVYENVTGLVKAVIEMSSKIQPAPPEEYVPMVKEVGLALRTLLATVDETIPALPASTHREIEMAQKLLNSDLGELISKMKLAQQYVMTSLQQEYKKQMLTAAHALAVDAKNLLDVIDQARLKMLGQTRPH
Sequence of FAK (Homo sapiens, UniProt Q05397) (Q05397 whole entry): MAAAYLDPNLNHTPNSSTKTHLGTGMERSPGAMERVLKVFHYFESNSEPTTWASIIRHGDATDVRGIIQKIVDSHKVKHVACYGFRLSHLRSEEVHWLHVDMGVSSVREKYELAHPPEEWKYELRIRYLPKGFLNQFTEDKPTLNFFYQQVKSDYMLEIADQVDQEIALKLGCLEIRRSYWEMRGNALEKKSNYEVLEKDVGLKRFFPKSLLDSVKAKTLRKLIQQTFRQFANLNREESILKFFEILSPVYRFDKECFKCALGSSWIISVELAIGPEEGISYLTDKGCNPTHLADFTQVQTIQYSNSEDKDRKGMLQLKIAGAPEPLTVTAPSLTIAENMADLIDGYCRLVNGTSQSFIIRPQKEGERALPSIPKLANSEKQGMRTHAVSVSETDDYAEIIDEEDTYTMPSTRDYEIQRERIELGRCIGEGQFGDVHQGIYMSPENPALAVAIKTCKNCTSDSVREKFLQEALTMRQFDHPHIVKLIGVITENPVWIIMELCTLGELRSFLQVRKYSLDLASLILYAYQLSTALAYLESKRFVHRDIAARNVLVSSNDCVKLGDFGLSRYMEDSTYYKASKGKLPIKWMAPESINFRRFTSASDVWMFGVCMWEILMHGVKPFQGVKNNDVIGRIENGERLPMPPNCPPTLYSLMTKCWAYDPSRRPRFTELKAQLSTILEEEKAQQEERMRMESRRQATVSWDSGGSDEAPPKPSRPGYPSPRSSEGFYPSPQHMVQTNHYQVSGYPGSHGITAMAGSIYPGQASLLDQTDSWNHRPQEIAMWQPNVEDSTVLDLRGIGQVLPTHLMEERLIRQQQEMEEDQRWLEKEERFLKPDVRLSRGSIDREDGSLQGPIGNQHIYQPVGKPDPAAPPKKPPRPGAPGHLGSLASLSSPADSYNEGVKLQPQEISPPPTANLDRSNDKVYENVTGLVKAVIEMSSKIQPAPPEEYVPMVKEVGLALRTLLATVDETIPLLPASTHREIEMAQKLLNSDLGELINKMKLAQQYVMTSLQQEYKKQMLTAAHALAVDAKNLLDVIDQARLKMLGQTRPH
Sequence of KEAP1-BRD4BD2 (Q14145 321-609 limits assumed, other chains not shown): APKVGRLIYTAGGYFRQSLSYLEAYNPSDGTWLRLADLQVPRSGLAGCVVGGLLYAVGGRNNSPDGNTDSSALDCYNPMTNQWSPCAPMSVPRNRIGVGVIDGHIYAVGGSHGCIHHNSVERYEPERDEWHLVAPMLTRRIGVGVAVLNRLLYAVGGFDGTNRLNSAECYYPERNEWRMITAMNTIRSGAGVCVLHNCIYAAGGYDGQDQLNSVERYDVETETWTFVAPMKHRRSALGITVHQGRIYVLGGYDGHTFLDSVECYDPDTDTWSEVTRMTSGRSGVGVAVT

concentration at which KEAP1-BRD4BD2 dimerization is promoted (KEAP1-BRD4BD2): approximately 100 nM
BRD4 degradation, enantiomers compared (BRD4 [1]; MM1.S cells, 24-hour treatment at 1 μM): induced stronger degradation of BRD4
BRD4 degradation after pre-treatment with MLN4924 (BRD4 [1]; MM.1S cells, 1 μM MLN4924 2 h prior, then 16 hrs): BRD4 degradation was blocked
BRD4 degradation after pre-treatment with excess (+)-JQ1 or KI-696 (BRD4 [1]; MM.1S cells, 10 μM JQ1 or 10 μM KEAP1 inhibitor 2 h prior, then 16 hrs): abolished
effect on BRD4 abundance (BRD4 [2]; KEAP1 knockdown (KEAP1^KD) OVCAR8 cells, 16 h): no effect on BRD4 abundance
BRD4 degradation (BRD4 [2]; OVCAR8 cells, 1 μM): induces degradation of BRD4
concentration of maximal BRD4 degradation (BRD4 [2]; parental OVCAR8 cells, 16 hours): 1 µM
SMILES: COc1cc([C@@H](CC(=O)O)c2ccc(C)c(CN3C[C@@H](C)Oc4cc(CCCCCCNC(=O)C[C@@H]5N=C(c6ccc(Cl)cc6)c6c(sc(C)c6C)-n6c(C)nnc65)ccc4S3(=O)=O)c2)cc2nnn(C)c12 [DGY-06–177-pk2, (S)-3-(3-(((R)-7-(6-(2-((S)-4-(4-chlorophenyl)-2,3,9-trimethyl-6H-thieno[3,2-f][1,2,4]triazolo[4,3-a][1,4]diazepin-6-yl)acetamido)hexyl)-4-methyl-1,1-dioxido-3,4-dihydro-2H-benzo[b][1,4,5]oxathiazepin-2-yl)methyl)-4-methylphenyl)-3-(7-methoxy-1-methyl-1H-benzo[d][1,2,3]triazol-5-yl)propanoic acid]
selectivity of degradation across the proteome (MM.1S proteome): BRD4 as the only significantly downregulated protein
degradation of BRD4 versus BRD2 and BRD3 by immunoblotting (BRD4/3/2): preferentially induces BRD4 degradation while largely sparing BRD2&3

time of maximal FAK degradation (FAK [3]; 500 nM): 24 h
time of maximal FAK degradation (FAK [3]; 1 μM): 8 h
FAK degradation (FAK [4]): did not observe degradation of FAK
SMILES: COc1cc([C@@H](CC(=O)O)c2ccc(C)c(CN3C[C@@H](C)Oc4cc(CCCN5CCN(c6ccc(Nc7ncc(Cl)c(Nc8ccccc8S(=O)(=O)C(C)C)n7)cc6)CC5)ccc4S3(=O)=O)c2)cc2nnn(C)c12 [NJH-04–098, (S)-3-(3-(((R)-7-(3-(4-(4-((5-chloro-4-((2-(isopropylsulfonyl)phenyl)amino)pyrimidin-2-yl)amino)phenyl)piperazin-1-yl)propyl)-4-methyl-1,1-dioxido-3,4-dihydro-2H-benzo[b][1,4,5]oxathiazepin-2-yl)methyl)-4-methylphenyl)-3-(7-methoxy-1-methyl-1H-benzo[d][1,2,3]triazol-5-yl)propanoic acid]
proteins downregulated across the proteome (KPC cells): only FAK (PTK2) was significantly downregulated across the proteome

SMILES: Cc1ccc(C(CC(=O)O)c2cc(OCC(=O)NCCOCCOCCN3CCN(c4ccc(Nc5ncc(Cl)c(Nc6ccccc6S(=O)(=O)C(C)C)n5)cc4)CC3)c3c(c2)nnn3C)cc1CN1CC(C)Oc2ccccc2S1(=O)=O (centres unmarked) [DGY-03–188, 3-(7-(2-((2-(2-(2-(4-(4-((5-chloro-4-((2-(isopropylsulfonyl)phenyl)amino)pyrimidin-2-yl)amino)phenyl)piperazin-1-yl)ethoxy)ethoxy)ethyl)amino)-2-oxoethoxy)-1-methyl-1H-benzo[d][1,2,3]triazol-5-yl)-3-(4-methyl-3-((4-methyl-1,1-dioxido-3,4-dihydro-2H-benzo[b][1,4,5]oxathiazepin-2-yl)methyl)phenyl)propanoic acid]
degradation across the whole proteome (HEK293T cells): did not induce any degradation across the whole proteome

— PMC9588736 (Cell chemical biology, 2022)
